The values below come from ChEMBL document CHEMBL1152358, “Aminoparthenolides as novel anti-leukemic agents: Discovery of the NF-kappaB inhibitor, DMAPT (LC-1)” (Bioorg Med Chem Lett, 2009).

Data set [1] can be described thus: Antileukemic activity against acute myeloid leukemia cell assessed as cell death. The format is functional. The note with it: read-out: LD50 (the source's name). A digest of the protocol: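 Primary AML cells from consenting volunteer donors (one million cells) were cultured in serum-free medium. They were exposed for 24 h, with or without analog, in a dose-response series over 2.5–20 range. Cells were PBS-washed, stained with Annexin-V/7-AAD in HEPES pH 7.4 binding buffer for 15 min in the dark at ambient temperature, then run on a flow cytometer. Viability (Annexin V−/7-AAD−) was normalized to untreated controls, and LD₅₀ was calculated from this series.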

The nature of data set [2]: Antileukemic activity against acute myeloid leukemia cell assessed as cell death at 10 uM. Format: functional. A digest of the protocol: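 Probe screen: one million donor-derived primary AML cells in serum-free medium were incubated 24 h with or without analog at a single probe concentration. Cells were PBS-washed, then stained with Annexin-V and 7-AAD in HEPES/NaCl/CaCl₂ buffer pH 7.4 for 15 min, dark, ambient temperature. Flow cytometry followed immediately. Annexin V−/7-AAD− cells were scored viable, normalized to untreated specimens.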

The nature of data set [3]: Aqueous solubility of the compound. The note with it: buffer. The format is physicochemical.

Turning to `CCCN(C)C[C@@H]1C(=O)O[C@H]2[C@H]1CC/C(C)=C\CC[C@@]1(C)O[C@@H]21.O=C(O)/C=C/C(=O)O`, the CC50 in data set [1] was determined as 3200 nM. The Activity in data set [2] was determined as 95%. Take `C[C@@H]1C(=O)O[C@H]2[C@H]1CCC1(C)OC1CC[C@@]1(C)O[C@@H]21` (some centres not stated): in data set [2], the Activity amounted to 0%. Turning to `CCN(C)C[C@@H]1C(=O)O[C@H]2[C@H]1CC/C(C)=C\CC[C@@]1(C)O[C@@H]21.O=C(O)/C=C/C(=O)O`, the CC50 in data set [1] is 2500 nM. In addition, the Activity in data set [2] was 80%. In the case of `C/C1=C/CC[C@@]2(C)O[C@H]2[C@H]2OC(=O)[C@@H](CN[C@@H]3[C@@H](O)[C@H](O)[C@@H](CO)O[C@H]3O)[C@@H]2CC1.O=C(O)/C=C/C(=O)O`, in data set [2], the Activity was determined as 0%.

For the compound `C#CNC[C@@H]1C(=O)O[C@H]2[C@H]1CC/C(C)=C\CC[C@@]1(C)O[C@@H]21.O=C(O)/C=C/C(=O)O`, the Activity in data set [2] stood at 7%. As to `C/C1=C/CC[C@@]2(C)O[C@H]2[C@H]2OC(=O)[C@@H](CN(C)[C@@H]3[C@@H](O)[C@H](O)[C@@H](CO)O[C@H]3O)[C@@H]2CC1.O=C(O)/C=C/C(=O)O`, the Activity in data set [2] is 0%. On to `CCN(CC)C[C@@H]1C(=O)O[C@H]2[C@H]1CC/C(C)=C\CC[C@@]1(C)O[C@@H]21.O=C(O)/C=C/C(=O)O`, for which the Activity in data set [2] came to 60%.

Turning to `C=C1C(=O)O[C@@H]2C3O[C@]3(C)CC/C=C(\C)CC[C@@H]12` (some centres not stated), the CC50 in data set [1] stood at 1400 nM. In addition, the Activity in data set [2] amounted to 84%. In addition, the solubility in data set [3] was 0.169 uM/ml. As for `CNC[C@@H]1C(=O)O[C@H]2[C@H]1CC/C(C)=C\CC[C@@]1(C)O[C@@H]21.O=C(O)/C=C/C(=O)O`, the CC50 in data set [1] turned out to be 18000 nM. Also, the Activity in data set [2] worked out at 4%.

For the compound `C/C1=C/CC[C@@]2(C)O[C@H]2[C@H]2OC(=O)[C@@H](CN3CCCCCC3)[C@@H]2CC1.O=C(O)/C=C/C(=O)O`, the Activity in data set [2] is 15%. Still for that read-out and setting: with `C/C1=C/CC[C@@]2(C)O[C@H]2[C@H]2OC(=O)[C@@H](CNNC(C)(C)C)[C@@H]2CC1.O=C(O)/C=C/C(=O)O` the figure was 0%; with `C=CCN(CC=C)C[C@@H]1C(=O)O[C@H]2[C@H]1CC/C(C)=C\CC[C@@]1(C)O[C@@H]21.O=C(O)/C=C/C(=O)O`, 0%. `C/C1=C/CC[C@@]2(C)O[C@H]2[C@H]2OC(=O)[C@@H](CN3CCC(C)CC3)[C@@H]2CC1.O=C(O)/C=C/C(=O)O`: the CC50 in data set [1] turned out to be 1600 nM. Also, the Activity in data set [2] was found to be 83%. With `C/C1=C/CC[C@@]2(C)O[C@H]2[C@H]2OC(=O)[C@@H](CN(C3CCCCC3)C3CCCCC3)[C@@H]2CC1.O=C(O)/C=C/C(=O)O`, in data set [2], the Activity was 12%. Consider `C/C1=C/CC[C@@]2(C)O[C@H]2[C@H]2OC(=O)[C@@H](CNCCN)[C@@H]2CC1.O=C(O)/C=C/C(=O)O`, for which the Activity in data set [2] stood at 0%. Regarding `C/C1=C/CC[C@@]2(C)O[C@H]2[C@H]2OC(=O)[C@@H](CN3CCCCCCC3)[C@@H]2CC1.O=C(O)/C=C/C(=O)O`, in data set [2], the Activity is 13%. For the compound `C/C1=C/CC[C@@]2(C)O[C@H]2[C@H]2OC(=O)[C@@H](CNN(C)C)[C@@H]2CC1.O=C(O)/C=C/C(=O)O`, the Activity in data set [2] was determined as 0%. Consider `C/C1=C/CC[C@@]2(C)O[C@H]2[C@H]2OC(=O)[C@@H](CN(C)C)[C@@H]2CC1.O=C(O)/C=C/C(=O)O`, for which the CC50 in data set [1] was found to be 1700 nM. For the same compound, the Activity in data set [2] came out at 93%. On to `C/C1=C/CC[C@@]2(C)O[C@H]2[C@H]2OC(=O)[C@@H](CNCCCO)[C@@H]2CC1.O=C(O)/C=C/C(=O)O`, for which, in data set [2], the Activity is on record as 0%. For the compound `C/C1=C/CC[C@@]2(C)O[C@H]2[C@H]2OC(=O)[C@@H](CN(C)C(C)C)[C@@H]2CC1.O=C(O)/C=C/C(=O)O`, in data set [2], the Activity amounted to 78%.

As to `C/C1=C/CC[C@@]2(C)O[C@H]2[C@H]2OC(=O)[C@@H](CN(C(C)C)C(C)C)[C@@H]2CC1.O=C(O)/C=C/C(=O)O`, the Activity in data set [2] is 20%. Consider `C/C1=C/CC[C@@]2(C)O[C@H]2[C@H]2OC(=O)[C@@H](CN(C)CCO)[C@@H]2CC1.O=C(O)/C=C/C(=O)O`, for which, in data set [1], the CC50 was 1800 nM. In addition, the Activity in data set [2] came out at 86%.

Consider `CCCCN(C)C[C@@H]1C(=O)O[C@H]2[C@H]1CC/C(C)=C\CC[C@@]1(C)O[C@@H]21.O=C(O)/C=C/C(=O)O`, for which the CC50 in data set [1] worked out at 2800 nM. Besides, in data set [2], the Activity was determined as 68%. Consider `CCCN(CCC)C[C@@H]1C(=O)O[C@H]2[C@H]1CC/C(C)=C\CC[C@@]1(C)O[C@@H]21.O=C(O)/C=C/C(=O)O`, for which the Activity in data set [2] is 0%.

For `C/C1=C/CC[C@@]2(C)O[C@H]2[C@H]2OC(=O)[C@@H](C)[C@@H]2CC1`, the Activity in data set [2] stood at 0%. The same measure, in the same setting: as for `C=C1C(=O)O[C@H]2[C@H]1CC/C(C=O)=C\CC[C@@]1(C)O[C@@H]21`, the figure is 0%. For the compound `CCNC[C@@H]1C(=O)O[C@H]2[C@H]1CC/C(C)=C\CC[C@@]1(C)O[C@@H]21.O=C(O)/C=C/C(=O)O`, the CC50 in data set [1] amounted to 31000 nM. For the same compound, the Activity in data set [2] came out at 2%. In the case of `C=C1C(=O)O[C@H]2[C@H]1CC/C(CO)=C\CC[C@@]1(C)O[C@@H]21`, in data set [2], the Activity came out at 0%. As for `C/C1=C/CC[C@@]2(C)O[C@H]2[C@H]2OC(=O)[C@@H](CNCCCN)[C@@H]2CC1.O=C(O)/C=C/C(=O)O`, in data set [2], the Activity is recorded as 0%. Consider `C/C1=C/CC[C@@]2(C)O[C@H]2[C@H]2OC(=O)[C@@H](CN(C)C3CCCCC3)[C@@H]2CC1.O=C(O)/C=C/C(=O)O`, for which the CC50 in data set [1] is 15000 nM. The Activity in data set [2] turned out to be 0%. Turning to `CCCCCN(C)C[C@@H]1C(=O)O[C@H]2[C@H]1CC/C(C)=C\CC[C@@]1(C)O[C@@H]21.O=C(O)/C=C/C(=O)O`, the CC50 in data set [1] was found to be 4600 nM. For the same compound, the Activity in data set [2] was 46%.

On to `C/C1=C/CC[C@@]2(C)O[C@H]2[C@H]2OC(=O)[C@@H](CN3CCCCC3)[C@@H]2CC1.O=C(O)/C=C/C(=O)O`, for which the CC50 in data set [1] came to 2400 nM. Moreover, the Activity in data set [2] is reported as 76%. For `C/C1=C/CC[C@@]2(C)O[C@H]2[C@H]2OC(=O)[C@@H](CN3CCCC3)[C@@H]2CC1.O=C(O)/C=C/C(=O)O` the same measures were 2700 nM and 82%. For `C/C1=C/CC[C@@]2(C)O[C@H]2[C@H]2OC(=O)[C@@H](CN3CC3)[C@@H]2CC1.O=C(O)/C=C/C(=O)O`, in data set [2], the Activity amounted to 22%. For `C/C1=C/CC[C@@]2(C)O[C@H]2[C@H]2OC(=O)[C@@H](CNC3CC3)[C@@H]2CC1.O=C(O)/C=C/C(=O)O`, the Activity in data set [2] came out at 6%. On to `C/C1=C/CC[C@@]2(C)O[C@H]2[C@H]2OC(=O)[C@@H](CNCCO)[C@@H]2CC1.O=C(O)/C=C/C(=O)O`, for which the Activity in data set [2] was 0%. `C/C1=C/CC[C@@]2(C)O[C@H]2[C@H]2OC(=O)[C@@H](CN3CCOCC3)[C@@H]2CC1.O=C(O)/C=C/C(=O)O`: the CC50 in data set [1] turned out to be 14000 nM. Also, the Activity in data set [2] was 20%.
